Source: ChEMBL document CHEMBL1123363, “(5-Amino-1,3-dimethyl-1H-pyrazol-4-yl)(2-fluorophenyl)methanones . A series of novel potential antipsychotic agents” (J Med Chem, 1986)
Calls of active or inactive are those of the source. The rule behind the calls is not given here.

What was measured:
[1] = test system: Rattus norvegicus; test: Suppression of conditional avoidance after peroral administration; format: functional; conditions: po
How it was run: (§1)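 Fasted male Wistar rats (150–250 g) were trained to jump to a platform at a buzzer to avoid grid shock (1.1 mA/s). After oral dosing they were tested every 20 min for 6 h over 19 trials, 10 rats per dose, each rat used once. Peak effect was the mean of the four consecutive trials with the largest effect, computed from response latency. ED50 read graphically from at least three doses.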

[2] = biological target: Dopamine receptor; test: Binding affinity for dopamine receptor in rat striatal membrane using [3H]haloperidol as radioligand; format: cell membranes, Striatum
How it was run: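 Nonspecific binding defined with (+)-butaclamol at 0.1 μM final. IC50 fitted by nonlinear curve fit from four or five concentrations in triplicate.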

[3] = species on record: Mus musculus; test: Ability to inhibit locomotor activity using ataxia test.; format: functional; conditions: read-out: MED
How it was run: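 Male Swiss–Webster mice (20–30 g, unfasted), nine per dose in groups of three, dosed ip in 0.2% methocel (dose as parent compound) 1 h before testing. Ataxia was scored first on an inverted screen over 60 s as % of mice falling. […] ED50 from at least three doses.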

[4] = species on record: Rattus norvegicus; test: Compound was tested for its potential to produce clonic seizures in rats; + indicates compound is causing seizures; format: functional, organism-based
How it was run: (§2)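 Any sign of seizure marked the compound as seizure-causing; the outcome was not quantified.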

[5] = Compound was tested for inhibition of extrapyramidal side effect test in cebus monkey; format: functional; conditions: read-out: MED
How it was run: (§3)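 Groups of three to six were then dosed by gavage and observed hourly for 6–8 h for dystonia or dyskinesia. Any unequivocal sign counted as a positive response. Minimal effective dose was determined in at least three animals.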

[6] = test system: Rattus norvegicus; test: The compound was tested for inhibition of conditional avoid in rats after peroral administration; format: functional; conditions: po; how it was run: as §1
[7] = Inhibition of sidman avoid in squirrel monkeys after peroral administration; format: functional; conditions: po
How it was run: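 Mature squirrel monkeys, trained on a modified Sidman avoidance lever schedule, were dosed orally and tested in 6-h sessions. Inhibition was expressed as % of each animal's own nondrug responding. At least three doses were given to four animals, with sessions at least 1 week apart. ED50 from nonlinear regression.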

[8] = test system: Mus musculus; test: Compound was tested for inhibition of apomorphine-induced climbing in mice after intraperitoneal administration; format: functional; conditions: ip
How it was run: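 Male Swiss–Webster mice (25–35 g), ten per dose, acclimated 30 min in cylindrical cages, dosed ip, then given apomorphine 3 mg/kg sc 1 h later. Climbing scored in 30-s tests every 5 min for 30 min, starting 15 min after apomorphine. At least three doses; ED50 by nonlinear regression.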

[9] = species on record: Rattus norvegicus; test: Compound was tested for its potential to produce clonic seizures in rats; + indicates that they are causing seizures; format: functional, organism-based; how it was run: as §2
[10] = biological target: Beta-1 adrenergic receptor (Rattus norvegicus, UniProt P18090); test: Binding affinity against beta-1 adrenergic receptor in rat brain using [3H]DHA; format: tissue-based
How it was run: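 β1 binding was run on rat cerebral cortex membranes from male Long–Evans rats (150–250 g) with [3H]dihydroalprenolol at 0.5 nM final. Nonspecific binding was defined with (−)-alprenolol at 1 μM final. IC50 from four or five concentrations by nonlinear curve fit.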

[11] = test system: Rattus norvegicus; test: Compound was tested for serum prolactin assay method in rats at 1 mg/kg dose after peroral administration; format: functional; conditions: route oral
How it was run: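 Seven-week-old male Sprague–Dawley rats, five per group, were dosed orally and killed by decapitation 1 h later. Serum prolactin from trunk blood was measured by radioimmunoassay with [125I]-PRL and expressed as % of control (mean ± SEM).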

[12] = test system: Rattus norvegicus; test: Compound was tested for its affect on the accumulation of the dopamine metabolite homovanillic acid (HAV) in the rat striatum at 1 mg/kg dose after peroral administration; format: functional; conditions: route oral
How it was run: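 Male Long–Evans rats were dosed orally and decapitated 2 h later. Striatal HVA was isolated on Sephadex G-10 and measured spectrofluorometrically, expressed as % control ± SEM.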

[13] = biological target: T1, Beta-2 adrenergic receptor (Rattus norvegicus, UniProt P10608); test: (§4) Binding affinity against beta-2 adrenergic receptor in rat brain using [3H]DHA; format: tissue-based
How it was run: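 β2 sites in rat cerebellum membranes (male Long-Evans, 150–250 g) with [3H]dihydroalprenolol at 0.5 nM final. (-)-Alprenolol at 1 μM final defined the reference. IC50 from four or five concentrations by nonlinear curve fit.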

[14] = test system: Rattus norvegicus; test: Antagonized affect on the accumulation of the brain dopamine induced by butyrolactone (GBL) at 5 mg/kg after intraperitoneal administration; format: functional; parameters: scale not given: the % may be the effect or the level left
[15] = Extrapyramidal side effect test in cebus monkey; format: functional; conditions: read-out: MED; how it was run: as §3
[16] = Compound was tested for inhibition of sidman avoid in squirrel monkeys after peroral administration; conditions: Saimiri, po
[17] = test system: Canis familiaris; test: Compound was tested for inhibition of emesis test in dogs administered perorally; antiemetic; format: functional, organism-based; conditions: Canis lupus familiaris
[18] = test system: Rattus norvegicus; test: Compound was tested for inhibition of conditional avoid in rats after peroral administration; format: functional; conditions: po
How it was run: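 Fasted male Wistar rats (150–250 g) trained to jump to a platform at a buzzer to avoid grid shock (1.1 mA/s). After oral dosing, tested every 20 min for 6 h over 19 trials, 10 rats per dose. Peak effect from four consecutive trials using response latency. ED50 read graphically from at least three doses.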

[19] = test system: Mus musculus; test: Compound was tested for inhibition of locomotor activity and ataxia in mice after intraperitoneal administration; format: functional; conditions: ip
How it was run: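 Unfasted male Swiss–Webster mice (20–30 g), nine per dose in groups of three, given compound ip in 0.2% methocel 1 h before testing. Ataxia assessed by 60-s inverted screen test, then photocell actophotometer locomotion recorded over 60 min as percent inhibition versus vehicle. At least three doses.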

[20] = biological target: T1, Beta-2 adrenergic receptor; test: as §4; format: tissue-based; remark: listed apart in the source
How it was run: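 β2 binding on rat cerebellum membranes (male Long–Evans rats, 150–250 g) with [3H]dihydroalprenolol, 0.5 nM final. Nonspecific binding defined with (-)-alprenolol, 1 μM final. IC50 from four or five concentrations by nonlinear curve fit.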

[21] = Binding affinity against […] in rat striatal membrane using [3H]haloperidol
[22] = test system: Rattus norvegicus; test: Antagonized affect on the accumulation of the brain dopamine induced by butyrolactone (GBL) at 10 mg/kg after intraperitoneal administration; format: functional; parameters: scale not given: the % may be the effect or the level left
[23] = biological target: Adenylate cyclase; test: The compound was tested for adenylate cyclase activity in rat corpus striatum; format: tissue-based
How it was run: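 Striatal homogenates from male Long–Evans rats (200–300 g). Test substance concentration varied with dopamine held at 20 μM. Cyclic AMP formed was measured by radioimmunoassay, in triplicate.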

T1 sequence (P10608 whole entry): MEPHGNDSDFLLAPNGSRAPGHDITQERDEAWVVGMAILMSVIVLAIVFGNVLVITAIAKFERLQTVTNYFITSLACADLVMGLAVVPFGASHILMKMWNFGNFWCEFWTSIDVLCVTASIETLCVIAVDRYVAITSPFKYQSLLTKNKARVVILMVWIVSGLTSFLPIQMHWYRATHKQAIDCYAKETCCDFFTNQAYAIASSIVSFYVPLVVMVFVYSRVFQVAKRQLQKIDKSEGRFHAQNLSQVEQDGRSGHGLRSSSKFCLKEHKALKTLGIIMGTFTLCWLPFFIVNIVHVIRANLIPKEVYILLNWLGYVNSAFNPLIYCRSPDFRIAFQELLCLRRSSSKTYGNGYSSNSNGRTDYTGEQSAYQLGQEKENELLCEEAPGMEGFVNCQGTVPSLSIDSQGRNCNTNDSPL
Beta-1 adrenergic receptor, sequence (P18090 whole entry): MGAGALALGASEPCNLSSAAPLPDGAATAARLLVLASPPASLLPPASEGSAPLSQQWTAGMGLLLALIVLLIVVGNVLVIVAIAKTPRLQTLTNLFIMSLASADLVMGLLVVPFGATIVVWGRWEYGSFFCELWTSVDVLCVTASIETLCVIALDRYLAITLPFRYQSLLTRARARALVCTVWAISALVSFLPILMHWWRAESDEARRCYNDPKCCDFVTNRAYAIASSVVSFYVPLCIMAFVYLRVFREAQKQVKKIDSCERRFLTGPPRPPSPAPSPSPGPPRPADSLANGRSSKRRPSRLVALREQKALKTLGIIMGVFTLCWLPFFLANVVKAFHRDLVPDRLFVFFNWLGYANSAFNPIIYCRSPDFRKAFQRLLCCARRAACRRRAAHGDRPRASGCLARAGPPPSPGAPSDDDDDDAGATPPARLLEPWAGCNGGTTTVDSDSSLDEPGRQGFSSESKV

| SMILES | ED50 [1] [mg/kg] | IC50 [2] [µM] | minimal effective dose [3] [mg/kg] | other results |
| --- | --- | --- | --- | --- |
| Cc1nn(C)c(NC(=O)CCN2CCCC2)c1C(=O)c1ccccc1F | 15 | > 10 | 100 |  |
| Cc1nn(C)c(N(C)S(C)(=O)=O)c1C(=O)c1ccccc1F |  |  | > 90 | Clonic seizures [4]: causing seizures |
| CSc1ccc2c(c1)N(CCC1CCCCN1C)c1ccccc1S2 (stereo not given) [THIORIDAZINE] |  |  |  | minimal effective dose [5]: 2.5 mg/kg; ED50 [6]: 5.8 mg/kg; ED50 [7]: 4.3 mg/kg; ED50 [8]: 3.4 mg/kg |
| Cc1nn(C)c(N(C)C(=O)C(F)(F)F)c1C(=O)c1ccccc1F |  |  | > 100 | Clonic seizures [4]: causing seizures |
| Cc1nn(C)c(NC(=O)C(Cl)Cl)c1C(=O)c1ccccc1F |  |  | 30 | Clonic seizures [9]: causing seizures |
| O=C(CCCN1CCC(O)(c2ccc(Cl)cc2)CC1)c1ccc(F)cc1 [HALOPERIDOL] |  |  |  | IC50 [10]: > 10 µM; Control [11]: 224%; Control [12]: 348.9%; IC50 [13]: > 10 µM |
| Cc1nn(C)c(NC(=O)CN(C)CCCN2CCCCC2C)c1C(=O)c1ccccc1F (stereo not given) | 21 | > 10 | 30 |  |
| CN1CCc2cccc3c2[C@H]1Cc1ccc(O)c(O)c1-3 [APOMORPHINE] |  |  |  | Control [14]: 75% |
| CC(=O)Nc1c(C(=O)c2ccccc2F)c(C)nn1C |  |  | 30 | Clonic seizures [4]: causing seizures |
| Cc1nn(C)c(N(C)C(=O)CNCCCN2CCCCC2C)c1C(=O)c1ccccc1F (stereo not given) | > 100 | > 10 | > 100 |  |
| Cc1nn(C)c(NC(=O)CNCCCN2CCCCC2)c1C(=O)c1ccccc1F | 16 | > 10 | 100 |  |
| Cc1nn(C)c(NC(=O)CN2CCCC2)c1C(=O)c1ccccc1F | 48 | > 10 | 30 |  |
| Cc1nn(C)c(NC(=O)C(C)N2CCCC2)c1C(=O)c1ccccc1F (stereo not given) | > 100 | > 10 | 100 |  |
| Cc1nn(C)c(NC(=O)CNCCCN2CCC(C)CC2)c1C(=O)c1ccccc1F |  | > 10 | 100 |  |
| CN1CCN(C2=Nc3cc(Cl)ccc3Nc3ccccc32)CC1 [CLOZAPINE] |  |  |  | minimal effective dose [15]: > 30 mg/kg; ED50 [16]: 4.1 mg/kg; MED [17]: Active; ED50 [18]: 22 mg/kg; ED50 [19]: 5.65 mg/kg; IC50 [20]: > 10 µM; ED50 [8]: 10 mg/kg |
| Cc1nn(C)c(NC(=O)CNCCCNC(C)(C)C)c1C(=O)c1ccccc1F | 46 |  | 30 | IC50 [21]: > 10 µM |
| Cc1nn(C)c(NC(=O)CN2CCCCC2)c1C(=O)c1ccccc1F | > 100 | > 10 | 30 |  |
| CC(C)C[C@H]1C(=O)N2CCC[C@H]2[C@]2(O)O[C@](NC(=O)[C@@H]3C=C4c5cccc6[nH]c(Br)c(c56)C[C@H]4N(C)C3)(C(C)C)C(=O)N12 [BROMOCRIPTINE] |  |  |  | Control [11]: 32.7%; Control [22]: 82.4% |
| Cc1nn(C)c(NC(=O)C(C)(C)N2CCCC2)c1C(=O)c1ccccc1F | > 56 | > 10 | > 100 |  |
| Cc1nn(C)c(NC(=O)CNCCCN2CCCC(C)C2)c1C(=O)c1ccccc1F (stereo not given) | 100 | > 10 | 100 |  |
| Cc1nn(C)c(NC(=O)CN2CCC3(CC2)C(=O)NCN3c2ccccc2)c1C(=O)c1ccccc1F | 15.5 | > 10 | 100 |  |
| CCCNc1c(C(=O)c2ccccc2F)c(C)nn1C |  |  | < 10 | Clonic seizures [4]: causing seizures |
| Cc1nn(C)c(NC(=O)C(F)(F)F)c1C(=O)c1ccccc1F |  |  | < 10 | Clonic seizures [4]: causing seizures |
| Cc1nn(C)c(NC(=O)CNCCN2CCCCC2)c1C(=O)c1ccccc1F | 38 | > 10 | 30 |  |
| Cc1nn(C)c(NC(=O)CN2CCC(c3ccccc3)CC2)c1C(=O)c1ccccc1F | 100 | > 10 | 30 |  |
| OCCN1CCN(CCCN2c3ccccc3Sc3ccc(C(F)(F)F)cc32)CC1 [FLUPHENAZINE] |  |  |  | IC50 [23]: 0.08 µM |
| Cc1nn(C)c(NC(=O)CNCCCN(C)C)c1C(=O)c1ccccc1F | 56 | > 10 | 80 |  |
| CNc1c(C(=O)c2ccccc2F)c(C)nn1C |  |  | 30 | Clonic seizures [4]: causing seizures |
| Cc1nn(C)c(NC(=O)CNCCN(C(C)C)C(C)C)c1C(=O)c1ccccc1F | 71 | > 10 | 100 |  |
